SENP7 block = SENP7 protease inhibitors, primary screen, biochemical, luminescence, uHTS. AID 434973, 2010. inhibition, % at 5 µM. 330,000 tested, 1.5% active. Sentrin-specific protease 7 (Homo sapiens), Q9BQF6. recombinant SENP7, Z-RLRGG-aminoluciferin luminescence, 40 min;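 active means inhibition above about 50% at the single test dose, limit read from the data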
SENP8 block-1 = human SENP8 protease inhibitors, primary screen, biochemical, fluorescence, Nedd8 protein substrate, uHTS | Sentrin-specific protease 8 (Homo sapiens), Q96LD8 | recombinant SENP8 | inhibition, % at 20 µM | 360,000 tested, 0.64% active | AID 602440, 2012; in the data active means inhibition mostly above about 40%, no sharp cut-off; inactive means mostly below about 27%
Target sequence (Q96LD8 whole entry, looked up): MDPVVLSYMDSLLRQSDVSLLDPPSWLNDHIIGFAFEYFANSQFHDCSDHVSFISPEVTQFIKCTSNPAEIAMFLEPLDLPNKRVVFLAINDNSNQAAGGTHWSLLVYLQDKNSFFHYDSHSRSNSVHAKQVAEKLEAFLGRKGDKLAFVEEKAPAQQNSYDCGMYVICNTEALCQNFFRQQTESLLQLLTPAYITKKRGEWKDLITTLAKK
Platelet DG rel = inhibitors of platelet dense granule secretion, primary screen, cell-based, MLPCN, human platelets. AID 1663, 2009. inhibition, %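 (compounds screened at 7.5 µM in platelet-rich plasma)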. human platelet-rich plasma, SFLLRN dense granule ATP release, luminescence. 300,000 tested, 0.22% active;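 active means mean replicate score, as percent of positive control, at or above 50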
SENP8 block-2 = SENP8 protease inhibitors, primary screen, biochemical, luminescence; 330,000 tested, 1.2% active; purified SENP8, Z-RLRGG-aminoluciferin cleavage; inhibition, % at 10 µM; in the data active means inhibition above about 50%
SENP1 FRET inh = human SENP1 catalytic domain inhibitors, primary screen, biochemical, FRET, uHTS | Sentrin-specific protease 1 (Homo sapiens), Q9P0U3 | recombinant SENP1 catalytic domain, CyPet-SUMO1-YPet FRET cleavage | 360,000 tested, 0.21% active | inhibition, % at 10 µM;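 active means inhibition at least 30% at 10 µM, raw YFP signal under a set limit, fluorescence ratio 0.5 to 1.5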
Target sequence (Q9P0U3 419-644 limits assumed): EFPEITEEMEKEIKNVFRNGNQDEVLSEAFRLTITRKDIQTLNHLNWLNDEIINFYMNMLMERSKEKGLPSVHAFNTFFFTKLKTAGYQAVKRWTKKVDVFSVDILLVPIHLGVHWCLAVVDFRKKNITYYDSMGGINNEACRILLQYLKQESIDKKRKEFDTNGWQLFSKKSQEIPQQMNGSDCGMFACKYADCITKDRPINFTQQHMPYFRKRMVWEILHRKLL
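Assay system: hSENP1 catalytic domain, recombinant. Amount: SENP1 enzyme, 20 pM final. Schedule: 50 min reaction, RT, dark. Technique: FRET, CFP and YFP emission. Control set: no-enzyme wells low, DMSO-plus-enzyme wells high control.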
SENP6 block = SENP6 protease inhibitors, primary screen, biochemical, luminescence, uHTS; inhibition, % at 10 µM; Recombinant SENP6 catalytic domain, aminoluciferin luminescence; 330,000 tested, 1.8% active; Sentrin-specific protease 6 (Homo sapiens), Q9GZR1; AID 2599, 2010;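 active means inhibition above about 50% at the single tested dose, limit read from the data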
SENP1 conf = human SENP1 catalytic domain inhibitors, confirmation, biochemical, FRET endpoint, single concentration; shares compounds with SENP1 FRET inh; recombinant SENP1, CyPet-SUMO1-YPet FRET cleavage; inhibition, % at 10 µM; 520 tested, 34% active; AID 651678, 2012; in the data active means inhibition mostly above about 35%, no sharp cut-off; inactive means mostly below about 32%
SENP1 kin conf = human SENP1 catalytic domain inhibitors, confirmation, biochemical, kinetic FRET, single concentration. shares compounds with SENP1 FRET inh. recombinant SENP1, CyPet-SUMO1-YPet FRET kinetic cleavage. inhibition, % at 10 µM. 520 tested, 26% active. AID 651690, 2012; in the data active means inhibition mostly above about 32%, no sharp cut-off; inactive means mostly below about 29%
Hits are given with their value. In the library only some 2.6% were active in any assay of this set; here they are far more common.

Screening CCOC(=O)Cn1c(=O)c(-c2cc(Br)ccc2N)nc2ccccc21 returned SENP7 block inactive, SENP8 block-1 inactive, Platelet DG rel inactive, SENP8 block-2 inactive, SENP1 FRET inh 86.2, SENP6 block inactive, SENP1 conf inactive and SENP1 kin conf inactive.
For CN(C)c1nc(-c2ccc([N+](=O)[O-])cc2)cs1 the results were SENP7 block inactive, SENP8 block-1 inactive, Platelet DG rel inactive, SENP8 block-2 inactive, SENP1 FRET inh 46.4, SENP6 block inactive, SENP1 conf inactive and SENP1 kin conf inactive.
For O=[N+]([O-])c1ccc(Nc2ccccc2O)c([N+](=O)[O-])c1 the results were SENP8 block-1 inactive, SENP1 FRET inh 49.9, SENP1 conf inactive and SENP1 kin conf inactive.
`CC(=O)CSc1ccc(-c2nc3cc(C)c(C)cc3[nH]2)cn1` gave SENP7 block inactive, SENP8 block-1 inactive, Platelet DG rel inactive, SENP8 block-2 inactive, SENP1 FRET inh inactive and SENP6 block inactive.
CCCCC(=O)OCC(=O)C1(O)Cc2c(O)c3c(c(O)c2C(OC2CC(NC(=O)C(F)(F)F)C(O)C(C)O2)C1)C(=O)c1c(OC)cccc1C3=O (stereo not given) was read as SENP8 block-1 45, SENP1 FRET inh 95, SENP1 conf inactive and SENP1 kin conf inactive.
For CCOc1cc(Br)cc(/C=C2\SC(=Nc3ccccc3)NC2=O)c1O the results were SENP7 block inactive, SENP8 block-1 inactive, Platelet DG rel inactive, SENP8 block-2 inactive, SENP1 FRET inh 35, SENP6 block inactive, SENP1 conf 69 and SENP1 kin conf 45.
For CC(C)=CCC/C(C)=C/COc1ccc2ccc(=O)oc2c1 the results were SENP7 block inactive, SENP8 block-1 inactive, Platelet DG rel inactive, SENP8 block-2 inactive, SENP1 FRET inh inactive and SENP6 block inactive.
Screening O=[N+]([O-])c1ccc(N/N=C/c2cccc(O)c2O)c(S(=O)(=O)N2CCOCC2)c1 returned SENP7 block inactive, SENP8 block-1 inactive, Platelet DG rel inactive, SENP8 block-2 inactive, SENP1 FRET inh inactive and SENP6 block inactive.
`COc1cccc(N=Cc2ccc(O)cc2O)c1` gave SENP7 block inactive, SENP8 block-1 inactive, Platelet DG rel inactive, SENP8 block-2 inactive, SENP1 FRET inh 36, SENP6 block inactive, SENP1 conf inactive and SENP1 kin conf inactive.
For Cc1cccc(OCc2nc(-c3ccc(-n4cccc4)cc3)no2)c1 the results were SENP7 block inactive, SENP8 block-1 inactive, Platelet DG rel inactive, SENP8 block-2 inactive, SENP1 FRET inh inactive and SENP6 block inactive.
`Cc1cccc(C(=O)N2CCC(Cc3ccccc3)CC2)c1[N+](=O)[O-]` gave SENP7 block inactive, SENP8 block-1 inactive, Platelet DG rel inactive, SENP8 block-2 inactive, SENP1 FRET inh inactive and SENP6 block inactive.
For CC(C)Oc1cccc(C(=O)NC(=S)Nc2ccc3c4c(cccc24)CC3)c1 the results were SENP7 block inactive, SENP8 block-1 inactive, SENP8 block-2 inactive, SENP1 FRET inh 36.8, SENP6 block inactive, SENP1 conf inactive and SENP1 kin conf inactive.
C=CCOc1c(Br)cc(/C=C2\SC(=Nc3ccccc3)NC2=O)cc1OC was read as SENP7 block inactive, SENP8 block-1 inactive, Platelet DG rel inactive, SENP8 block-2 inactive, SENP1 FRET inh 42, SENP6 block inactive, SENP1 conf inactive and SENP1 kin conf inactive.
